Test results from ChEMBL document CHEMBL1817661, “Combining carbochips and mass spectrometry to study the donor specificity for the Neisseria meningitidis β1,3-N-acetylglucosaminyltransferase LgtA” (Bioorg Med Chem Lett, 2011).
Blank lines part the entries; values can stand above or below the molecule they belong to. Calls of active or inactive are those of the source. No cut-off for these calls is given here.

Assays:
[1] = target: T1, Beta 1,3 N-acetylglucosaminyltransferase (Neisseria meningitidis) (UniProt Q8KHG4); assay: Ratio of Vmax to Km for Neisseria meningitidis beta1,3-N-acetylglucosaminyltransferase LgtA assessed as enzyme catalyzed glycosylation using lactose as substrate after 2 to 30 mins by SAMDI analysis
T1 sequence (whole entry): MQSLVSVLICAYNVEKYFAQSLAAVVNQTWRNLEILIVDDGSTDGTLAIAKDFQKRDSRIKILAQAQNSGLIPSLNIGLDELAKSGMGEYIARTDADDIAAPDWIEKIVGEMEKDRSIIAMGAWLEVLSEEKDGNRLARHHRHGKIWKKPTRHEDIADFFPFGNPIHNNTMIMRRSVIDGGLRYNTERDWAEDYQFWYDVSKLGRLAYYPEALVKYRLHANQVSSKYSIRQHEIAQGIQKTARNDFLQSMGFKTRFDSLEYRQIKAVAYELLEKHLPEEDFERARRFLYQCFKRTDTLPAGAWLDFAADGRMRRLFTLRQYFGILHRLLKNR
Method in brief: (§1)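 Solution-phase reactions: LgtA with lactose azide acceptor (10 mM) and UDP-sugar donor at five concentrations (1–10 mM), 30 °C. Sets stopped at 12 time points. Aliquots mixed with copper bromide and DIPEA and immobilized on monolayer islands (20 min). Yield comes from product/substrate SAMDI peak intensities. Initial velocities are slopes of linear fits of yield vs time. Apparent Km and Vmax are taken from a reciprocal plot.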

[2] = target: T1, Beta 1,3 N-acetylglucosaminyltransferase (Neisseria meningitidis); assay: Activity of Neisseria meningitidis beta1,3-N-acetylglucosaminyltransferase LgtA assessed as enzyme catalyzed glycosylation using self-assembled monolayers having lactoside as acceptor at 2 mM after 5 to 120 mins by SAMDI MS assay
Method in brief: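 Gold islands (2 mm) carry a monolayer of lactose (10% density) with tri(ethylene glycol) groups. Each donor analog (2 mM) is mixed with LgtA in assay buffer, applied to an island, and incubated in a humidified chamber at 30 °C. Times were 5, 10, 15, 20, 30, 40, 60 and 120 min. Arrays were rinsed with water and ethanol, matrix was applied, and relative glycosylation product was read by SAMDI MS.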

[3] = substrate: CCC(=O)N[C@H]1[C@@H](OP(=O)(O)OP(=O)(O)OC[C@H]2O[C@@H](n3ccc(=O)[nH]c3=O)[C@H](O)[C@@H]2O)O[C@H](CO)[C@@H](O)[C@@H]1O; assay: (§2) Activity of Neisseria meningitidis beta1,3-N-acetylglucosaminyltransferase LgtA assessed as enzyme catalyzed glycosylation using lactose as substrate after 2 to 30 mins by SAMDI analysis; method in brief: as §1
[4] = substrate: CC(=O)N[C@H]1[C@@H](OP(=O)(O)OP(=O)(O)OC[C@H]2O[C@@H](n3ccc(=O)[nH]c3=O)[C@H](O)[C@@H]2O)O[C@H](C)[C@H](O)[C@@H]1O; assay: as §2; method in brief: as §1
[5] = substrate: CC(=O)N[C@H]1[C@@H](OP(=O)(O)OP(=O)(O)OC[C@H]2O[C@@H](n3ccc(=O)[nH]c3=O)[C@H](O)[C@@H]2O)O[C@H](C)[C@@H](O)[C@@H]1O; assay: as §2; method in brief: as §1
[6] = substrate: CC(=O)N[C@H]1[C@@H](OP(=O)(O)OP(=O)(O)OC[C@H]2O[C@@H](n3ccc(=O)[nH]c3=O)[C@H](O)[C@@H]2O)O[C@H](CO)C[C@@H]1O; assay: as §2; method in brief: as §1

- Vmax/Km [1]: 0.259 min⁻¹
- Activity [2]: Active
Molecule: CC(=O)N[C@H]1[C@@H](OP(=O)(O)OP(=O)(O)OC[C@H]2O[C@@H](n3ccc(=O)[nH]c3=O)[C@H](O)[C@@H]2O)O[C@H](C)[C@@H](O)[C@@H]1O

- Vmax/Km [1]: 0.038 min⁻¹
Molecule: CC(=O)N[C@H]1[C@@H](OP(=O)(O)OP(=O)(O)OC[C@H]2O[C@@H](n3ccc(=O)[nH]c3=O)[C@H](O)[C@@H]2O)O[C@H](C)[C@H](O)[C@@H]1O

- Vmax/Km [1]: 1.15 min⁻¹
Molecule: CC(=O)N[C@@H]1[C@H](OP(=O)(O)OP(=O)(O)OC[C@H]2O[C@@H](n3ccc(=O)[nH]c3=O)[C@H](O)[C@@H]2O)O[C@@H](CO)[C@H](O)[C@H]1O (stereo in doubt; 1)

- Vmax/Km [1]: 0.065 min⁻¹
Molecule: CC(=O)N[C@@H]1[C@H](OP(=O)(O)OP(=O)(O)OC[C@H]2O[C@@H](n3ccc(=O)[nH]c3=O)[C@H](O)[C@@H]2O)O[C@@H](CO)[C@H](O)[C@H]1O (stereo in doubt; 8)

The remaining lines, values behind:

Molecule: CCC(=O)N[C@H]1[C@@H](OP(=O)(O)OP(=O)(O)OC[C@H]2O[C@@H](n3ccc(=O)[nH]c3=O)[C@H](O)[C@@H]2O)O[C@H](CO)[C@@H](O)[C@@H]1O
- Vmax/Km [1]: 0.005 min⁻¹

Molecule: CC(=O)N[C@H]1[C@@H](OP(=O)(O)OP(=O)(O)OC[C@H]2O[C@@H](n3ccc(=O)[nH]c3=O)[C@H](O)[C@@H]2O)O[C@H](CO)C[C@@H]1O
- Vmax/Km [1]: 0.029 min⁻¹

Molecule: [N-]=[N+]=NCC(=O)N[C@H]1[C@@H](OP(=O)(O)OP(=O)(O)OC[C@H]2O[C@@H](n3ccc(=O)[nH]c3=O)[C@H](O)[C@@H]2O)O[C@H](CO)[C@@H](O)[C@@H]1O
- Activity [2]: inactive

B1: Beta 1,3 N-acetylglucosaminyltransferase (Neisseria meningitidis), Q8KHG4 (protein)
chain: T1 sequence (whole entry)
- Km [3]: 21.1 mM
- Vmax [3]: 0.11 mM/min
- Km [4]: 3.05 mM
- Vmax [4]: 0.115 mM/min
- Km [5]: 1.32 mM
- Vmax [5]: 0.343 mM/min
- Km [6]: 3.28 mM
- Vmax [6]: 0.097 mM/min
